The test system of data set [1] is HT-29. The experiment in a line: Induction of ROS generation in human HT-29 cells at > 250 uM after 24 hrs by FACS flow cytometry. The class given is functional, cell-based.
Data set [2] deals with HT-29. As to the kind of experiment: Cell cycle arrest in human HT-29 cells assessed as ROS-stimulated accumulation at G2/M phase at 62.5 to 250 uM after 24 hrs by propidium iodide based FACS flow cytometry.
The subject of data set [3] is HT-29. The experiment in a line: Cytotoxicity against human HT-29 cells assessed as growth inhibition after 72 hrs by WST-8 assay. In kind it is functional. The procedure, abridged:
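Viability read by WST-8 (Cell Counting Kit-8) after 72 h incubation of HT-29 cells with compound. Cells cultured in DMEM with 10% FBS at 37 °C, 5% CO₂. Means ± SD, n = 3.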
For orientation: Tetrazolium assays rely on reduction of a dye to a coloured formazan, in cell work by metabolically active cells.

Data set [4] concerns HT-29. As to the kind of experiment: Cytotoxicity against human HT-29 cells assessed as dead cells at > 31.3 uM after 72 hrs by […]. The class given is functional. The procedure, abridged:
(§1)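 HT-29 colon cancer cells grown in DMEM with 10% FBS, 2 mM glutamine, penicillin and streptomycin at 37 °C, 5% CO2. Cells exposed to compound or vehicle (0.1% DMSO) for 72 h. Live and dead cells were counted by ViaCount staining on a Guava EasyCyte Plus flow cytometer, and percent dead cells was calculated. Mean ± SD, n = 3.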

Data set [5] relates to HT-29. The experiment in a line: Cytotoxicity against human HT-29 cells assessed as dead cells at GI70 concentration after 72 hrs by WST-8 assay. The class given is functional. The procedure, abridged: as §1
Data set [6] has as its system WI-38. As to the kind of experiment: Cell cycle arrest in human WI38 cells assessed as ROS-stimulated accumulation at G2/M phase at 250 uM after 24 hrs by propidium iodide based FACS flow cytometry in presence of N-acetyl-L-cysteine. As to conditions: wi-38, 24 h. Background: Flow cytometry measures light scatter and fluorescence of single cells or particles in a stream.

The test system of data set [7] is HCT-15. The experiment in a line: Cell cycle arrest in human HCT15 cells assessed as ROS-stimulated accumulation at G2/M phase after 24 hrs by propidium iodide based FACS flow cytometry in presence of L-ascorbic acid. The class given is functional.
In data set [8] the test system is HT-29. The experiment in a line: Upregulation of Cyclin B gene expression in human HT-29 cells at 125 to 500 uM after 24 hrs by Western blotting. In kind it is functional, cell-based. The procedure, abridged: (§2)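 HT-29 cells treated 24 h or given 0.1% DMSO, then lysed in 50 mM Tris-HCl with 1% SDS and protease inhibitors. Blots were blocked in 5% skim milk/TBST for 1 h at RT and probed with primary antibody for 1 h at RT. Detection by ECL, with β-actin as loading control.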
(Immunoblotting shows a protein as a band on a membrane.)

Data set [9] has as its system HCT-15. The experiment in a line: Cell cycle arrest in human HCT15 cells assessed as ROS-stimulated accumulation at G2/M phase after 24 hrs by propidium iodide based FACS flow cytometry in presence of alpha-tocopherol. The class given is functional.
Data set [10] deals with HT-29. The experiment in a line: Cell cycle arrest in human HT-29 cells assessed as ROS-stimulated increase in p21 at 250 to 500 uM after 24 hrs by Western blotting in presence of N-acetyl-L-cysteine. In kind it is functional, cell-based.
The test system of data set [11] is HT-29. The experiment in a line: Upregulation of CDK1 gene expression in human HT-29 cells at 125 to 500 uM after 24 hrs by Western blotting. The class given is functional, cell-based. An outline of the steps: as §2
Data set [12] has as its system WI-38. As to the kind of experiment: Cytotoxicity against human WI38 cells assessed as growth inhibition after 72 hrs by WST-8 assay. In kind it is cell-based. Conditions: wi-38, 72 h.
Data set [13] deals with HT-29. The experiment in a line: Cell cycle arrest in human HT-29 cells assessed as ROS-stimulated accumulation at G2/M phase after 24 hrs by propidium iodide based FACS flow cytometry in presence of MnTBAP. In kind it is functional. The procedure, abridged:
(§3)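 HT-29 cells grown in DMEM with 10% FBS and 2 mM glutamine at 37 °C, 5% CO₂, treated 24 h, then permeabilized with 0.1% Triton X-100. Stained with 100 μg/mL propidium iodide and analysed for G1, S and G2/M fractions by FACSCalibur flow cytometry. Data are means ± SD, n = 3, versus 0.1% DMSO control.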

The subject of data set [14] is HT-29. The experiment in a line: Upregulation of p21 gene expression in human HT-29 cells assessed as decrease in phosphorylated CDK1 at Thr161 at 500 uM after 24 hrs by Western blotting. The class given is functional, cell-based. An outline of the steps: as §2
In data set [15] the test system is HCT-116. As to the kind of experiment: Cell cycle arrest in human HCT116 cells assessed as ROS-stimulated accumulation at G2/M phase after 24 hrs by propidium iodide based FACS flow cytometry in presence of N-acetyl-L-cysteine. The class given is functional.
Data set [16] deals with HCT-116. The experiment in a line: Cytotoxicity against human HCT116 cells assessed as growth inhibition after 72 hrs by WST-8 assay. The class given is functional, cell-based.
The test system of data set [17] is HT-29. The experiment in a line: Cell cycle arrest in human HT-29 cells assessed as ROS-stimulated accumulation at G2/M phase after 24 hrs by propidium iodide based FACS flow cytometry in presence of alpha-tocopherol. In kind it is functional. An outline of the steps: as §3
Data set [18] deals with HT-29. The experiment in a line: Cell cycle arrest in human HT-29 cells assessed as accumulation at G2/M phase at > 250 uM after 24 hrs by propidium iodide based FACS flow cytometry relative to control. In kind it is functional. The procedure, abridged: (§4)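 HT-29 cells exposed 24 h to 125, 250 or 500 μM, with 0.1% DMSO as vehicle control. Permeabilized with 0.1% Triton X-100, stained with 100 μg/mL PI and analysed by FACSCalibur for G1/S/G2/M percentages. Means ± SD, n = 3; significance tested against DMSO control.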

Data set [19] concerns HT-29. As to the kind of experiment: Cytotoxicity against human HT-29 cells assessed as dead cells at 1000 uM after 72 hrs by […]. The class given is functional. The procedure, abridged: as §1
Data set [20] relates to HT-29. As to the kind of experiment: Cell cycle arrest in human HT-29 cells transfected with p21 siRNA assessed as accumulation at G2/M phase at 500 uM after 24 hrs by propidium iodide based FACS flow cytometry. In kind it is functional. The procedure, abridged:
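HT-29 cells transiently transfected for 24 h with 10 nM p21 or negative-control siRNA using Lipofectamine RNAiMAX, alongside 24 h exposure to 500 μM or 0.1% DMSO. Cells were PI-stained and cell-cycle phases quantified by flow cytometry. Means ± SD, n = 3, versus DMSO-treated control.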

Data set [21] deals with HT-29. As to the kind of experiment: Cell cycle arrest in human HT-29 cells assessed as ROS-stimulated accumulation at G2/M phase after 24 hrs by propidium iodide based FACS flow cytometry in presence of L-ascorbic acid. In kind it is functional. The procedure, abridged:
as §3

The test system of data set [22] is HCT-15. The experiment in a line: Cell cycle arrest in human HCT15 cells assessed as ROS-stimulated accumulation at G2/M phase after 24 hrs by propidium iodide based FACS flow cytometry in presence of N-acetyl-L-cysteine. The class given is functional.
The test system of data set [23] is HT-29. The experiment in a line: Cell cycle arrest in human HT-29 cells assessed as ROS-stimulated accumulation at G2/M phase at 125 to 500 uM after 24 hrs by propidium iodide based FACS flow cytometry in presence of N-acetyl-L-cysteine. The class given is functional. The procedure, abridged:
as §3

For data set [24], the system named is HCT-116. The experiment in a line: Cell cycle arrest in human HCT116 cells assessed as ROS-stimulated accumulation at G2/M phase after 24 hrs by propidium iodide based FACS flow cytometry in presence of alpha-tocopherol. The class given is functional.
Data set [25] relates to HCT-116. The experiment in a line: Cell cycle arrest in human HCT116 cells assessed as ROS-stimulated accumulation at G2/M phase after 24 hrs by propidium iodide based FACS flow cytometry in presence of L-ascorbic acid. In kind it is functional.
Data set [26] relates to HCT-15. As to the kind of experiment: Cytotoxicity against human HCT15 cells assessed as growth inhibition after 72 hrs by WST-8 assay. In kind it is functional, cell-based.
The subject of data set [27] is HT-29. The experiment in a line: Cytotoxicity against human HT-29 cells assessed as dead cells at 500 uM after 72 hrs by […]. In kind it is functional. The procedure, abridged: as §1
Data set [28] relates to HT-29. The experiment in a line: Cell cycle arrest in human HT-29 cells assessed as ROS-stimulated accumulation at G2/M phase after 24 hrs by propidium iodide based FACS flow cytometry in presence of PEG-penetreated catalase. The class given is functional. An outline of the steps: as §3
Data set [29] relates to HT-29. The experiment in a line: Cell cycle arrest in human HT-29 cells assessed as ROS-stimulated accumulation at G2/M phase after 24 hrs by propidium iodide based FACS flow cytometry in presence of SOD. The class given is functional. An outline of the steps: as §3
Data set [30] deals with HT-29. The experiment in a line: Upregulation of p21 gene expression in human HT-29 cells at > 250 uM after 24 hrs by Western blotting. In kind it is functional, cell-based. The procedure, abridged: as §2
Data set [31] relates to HT-29. As to the kind of experiment: Cell cycle arrest in human HT-29 cells assessed as accumulation at G2/M phase at 250 uM after 24 hrs by propidium iodide based FACS flow cytometry. The class given is functional. The procedure, abridged:
as §4

The source made the active and inactive calls. No cut-off for these calls is given here.

Turning to `COc1ccc(/C=C/C(C)=O)cc1O`, the outcome with HT-29 [1] and in the data set on HT-29 [2] was Active. In the data set with HT-29 [3], the “growth inhibition (GI)” value is “Active”.

`COc1cccc(/C=C/C(C)=O)c1O`: the outcome in the data set on HT-29 [1] and in the data set on HT-29 [2] was Active. Further, the “growth inhibition (GI)” value in the data set on HT-29 [3] was “Active”.

For `COc1cc(/C=C/C(=O)CC(=O)/C=C/c2ccc(O)c(OC)c2)ccc1O` [CURCUMIN], the Activity in the data set with HT-29 [4] stood at 84%; in the data set on HT-29 [5] it was 45%.

On to `COc1cc(/C=C/C(C)=O)ccc1O` [DEHYDROZINGERONE], for which the Activity result is reported as “Toxic” in the data set on WI-38 [6]; “Toxic” with WI-38 [12]; 37% in the data set on HT-29 [19]; 11% in the data set with HT-29 [5]; 22% in the data set on HT-29 [27]. In addition, the result with HCT-15 [7], in the data set with HCT-15 [9], in the data set on HT-29 [13], with HT-29 [14], in the data set on HT-29 [17] and in the data set on HT-29 [1] was Active. The result in the data set with HT-29 [21], in the data set on HCT-116 [24], in the data set with HT-29 [2], in the data set with HCT-116 [25], in the data set on HT-29 [28] and with HT-29 [29] was Active. In addition, the outcome with HT-29 [30] and with HT-29 [31] was Active. Besides, the outcome in the data set with HT-29 [8], in the data set on HT-29 [10], in the data set on HT-29 [11], in the data set on HCT-116 [15], in the data set with HT-29 [20] and with HCT-15 [22] was inactive. Further, in the data set with HT-29 [23], the result was inactive. In addition, the “growth inhibition (GI)” value in the data set on HCT-116 [16], in the data set on HT-29 [3] and with HCT-15 [26] was “Active” in each case. Moreover, in the data set with HT-29 [18], the “fold change (FC)” value is given as 2.

(Values after ChEMBL document CHEMBL2203225, “Dehydrozingerone, a structural analogue of curcumin, induces cell-cycle arrest at the G2/M phase and accumulates intracellular ROS in HT-29 human colon cancer cells” (J Nat Prod, 2012).)
